Measured values taken from ChEMBL document CHEMBL1156875, “Anti-influenza drug discovery: structure-activity relationship and mechanistic insight into novel angelicin derivatives” (J Med Chem, 2010).
The source made the active and inactive calls. No cut-off for these calls is given here.

Key:
Influenza A virus [1] = assay: Antiviral activity against human influenza A virus A/WSN/33 (H1N1) in MDCK cells assessed as reduction of virus-induced cytopathic effect; type: functional, organism-based; details: A/WSN/1933(H1N1)
In short: (§1)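 MDCK cells (1.1 × 10^5 cells/mL in DMEM + 10% FBS) grown 24-30 h at 37 C to about 90% confluency. Virus (100 TCID50) premixed with serially diluted compound, adsorbed 1 h at 37 C. Overlay of serum-free DMEM with trypsin 2.5 μg/mL and 0.1% DMSO, then 72 h at 37 C. Formaldehyde fixation, crystal violet stain, A570. IC50 = 50% CPE reduction versus virus control. Triplicate, at least two runs.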

Influenza A virus [2] = assay: Antiviral activity against human influenza A virus A/TW/141/04 (H1N1) in MDCK cells assessed as reduction of virus-induced cytopathic effect; type: functional, organism-based; in short: as §1
Influenza A virus [3] = assay: Antiviral activity against human influenza A virus A/TW/3446/04 (H3N2) in MDCK cells assessed as reduction of virus-induced cytopathic effect; type: functional, organism-based; in short: as §1
Influenza B virus [4] = assay: Antiviral activity against human influenza B virus B/TW/710/05 in MDCK cells assessed as reduction of virus-induced cytopathic; type: functional, organism-based; details: B/TW/710/05, MDCK; in short: as §1
Influenza B virus [5] = assay: Antiviral activity against human influenza B virus B/TW/70325/05 in MDCK cells assessed as reduction of virus-induced cytopathic; type: functional, organism-based; details: B/TW/70325/05, MDCK; in short: as §1
Influenza B virus [6] = assay: Antiviral activity against human influenza B virus B/TW/99/07 in MDCK cells assessed as reduction of virus-induced cytopathic; type: functional, organism-based; details: B/TW/99/07, MDCK; in short: as §1
Influenza A virus [7] = assay: Antiviral activity against human influenza A virus A/WSN/33 (H1N1) in MDCK cells assessed as reduction of M1 protein by immunofluorescence microscopic analysis; type: functional, organism-based; details: A/WSN/1933(H1N1)
In short: (§2)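 Influenza-infected MDCK cells examined by immunofluorescence microscopy with anti-dsRNA, anti-NP and anti-M1 antibodies to visualise viral RNA and proteins.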

Influenza A virus [8] = assay: Antiviral activity against human influenza A virus A/WSN/33 (H1N1) in MDCK cells assessed as reduction of plaque formation at 20 nM; type: functional, A/WSN/1933(H1N1); design: scale not given: the % may be the effect or the level left
In short: (§3)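 Six-well MDCK monolayers (5.5 × 10^5 cells/well, overnight) infected with about 125 PFU/well of A/WSN/33 with or without compound, adsorbed 1 h at 37 C, then washed with HBSS. Agarose 0.3% overlay in trypsin-containing serum-free medium carrying the same compound level, 48 h at 37 C, 5% CO2. Fixed, crystal violet stained, plaques counted relative to virus control.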

Influenza A virus [9] = assay: Antiviral activity against human influenza A virus A/WSN/33 (H1N1) in MDCK cells assessed as reduction of plaque formation at 100 nM; type: functional, organism-based; details: A/WSN/1933(H1N1); in short: as §3
[10] = Cytotoxicity against MDCK cells after 72 hrs; type: cell-based, Canis lupus familiaris; details: dog
In short: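 Uninfected MDCK monolayers (seeded at 1.1 × 10^5 cells/mL, grown 24-30 h to about 90% confluency) exposed to graded compound concentrations for 72 h at 37 C. Read by formaldehyde fixation, 0.1% crystal violet staining and absorbance at 570 nm. CC50 = concentration reducing viability to 50% of control. Triplicate, repeated at least twice.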

Influenza A virus [11] = assay: Antiviral activity against human influenza A virus A/WSN/33 (H1N1) in MDCK cells assessed as prevention of progeny formation up to 4 hrs by time-of-addition study; type: functional, organism-based; details: A/WSN/1933(H1N1)
In short: (§4)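 MDCK (2.4 × 10^5 cells/well, six-well) infected at MOI 0.001 on ice for 1 h, washed, fresh medium set as 0 h pi. Compound at 1 μM present only during −1 to 0, 0-2, 2-4, 4-6 or 6-8 h, then washed off. Incubated in fresh medium to 12 h pi; supernatant virus yield titrated by plaque assay.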

Influenza A virus [12] = assay: Antiviral activity against human influenza A virus A/WSN/33 (H1N1) in MDCK cells assessed as prevention of progeny formation after 4 to 8 hrs by time-of-addition study; type: functional, organism-based; details: A/WSN/1933(H1N1); in short: as §4
Influenza A virus [13] = assay: Antiviral activity against human influenza A virus A/WSN/33 (H1N1) assessed as inhibition of guinea pig red blood cells at 25 uM by hemagglutinination inhibition assay; type: functional, organism-based; details: A/WSN/1933(H1N1)
In short: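 Hemagglutination inhibition format: A/WSN/33 attachment to guinea pig red blood cells tested with compound at 25 μM.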

Influenza A virus [14] = assay: Antiviral activity against human influenza A virus A/WSN/33 (H1N1) in MDCK cells assessed as reduction of dsRNA by immunofluorescence microscopic analysis; type: functional, organism-based; details: A/WSN/1933(H1N1); in short: as §2
Influenza A virus [15] = assay: Antiviral activity against human influenza A virus A/WSN/33 (H1N1) in MDCK cells assessed as reduction of NP protein by immunofluorescence microscopic analysis; type: functional, organism-based; details: A/WSN/1933(H1N1); in short: as §2

Row | SMILES | IC50 (Influenza A virus [1]) | CC50 at 72 h [10] | other results
1 | CC(=O)N[C@H]1[C@H]([C@H](O)[C@H](O)CO)OC(C(=O)O)=C[C@@H]1NC(=N)N [ZANAMIVIR] | 60 nM | – | IC50 (Influenza A virus [2]): 350 nM; IC50 (Influenza A virus [3]): 30 nM; IC50 (Influenza B virus [4]): 30 nM; IC50 (Influenza B virus [5]): 20 nM; IC50 (Influenza B virus [6]): 100 nM
2 | Cc1cc(=O)oc2c1ccc1oc(C(=O)c3cccs3)c(-c3ccccc3)c12 | 70 nM | > 25000 nM | Activity (Influenza A virus [7]): Active; Activity (Influenza A virus [8]): 50%; Activity (Influenza A virus [9]): Active; IC50 (Influenza A virus [2]): 90 nM; IC50 (Influenza A virus [3]): 150 nM; IC50 (Influenza B virus [4]): 90 nM; IC50 (Influenza B virus [5]): 90 nM; IC50 (Influenza B virus [6]): 40 nM; Activity (Influenza A virus [11]): Active; Activity (Influenza A virus [12]): inactive; Activity (Influenza A virus [13]): inactive; Activity (Influenza A virus [14]): Active; Activity (Influenza A virus [15]): Active
3 | Cc1cc(=O)oc2c1ccc1oc(C(=O)c3ccccc3)c(-c3cccc4ccccc34)c12 | 880 nM | > 25000 nM | –
4 | CC(=O)c1oc2ccc3c(C)cc(=O)oc3c2c1-c1ccccc1 | > 25000 nM | > 25000 nM | –
5 | Cc1cc(=O)oc2c1ccc1oc(C(=O)c3ccccc3)c(-c3ccco3)c12 | 650 nM | > 25000 nM | –
6 | Cc1cc2ccc3oc(C(=O)c4ccccc4)c(-c4ccccc4)c3c2oc1=O | 2790 nM | > 25000 nM | –
7 | Cc1cc(=O)oc2c1ccc1oc(Cc3ccccc3)c(-c3ccccc3)c12 | 630 nM | > 25000 nM | –
8 | CCCc1c(C(=O)c2ccccc2)oc2ccc3c(C)cc(=O)oc3c12 | 290 nM | > 25000 nM | –
9 | Cc1cc(=O)oc2c1ccc1oc(C(=O)c3ccccc3)c(-c3ccc([N+](=O)[O-])cc3)c12 | 760 nM | > 25000 nM | –
10 | Cc1cc(=O)oc2c1ccc1oc(-c3ccccc3)c(-c3ccccc3)c12 | > 25000 nM | > 25000 nM | –
11 | COc1cccc(C(=O)c2oc3ccc4c(C)cc(=O)oc4c3c2-c2cccc(Br)c2)c1 | 90 nM | > 25000 nM | –
12 | CCCCCOc1cccc(C(=O)c2oc3ccc4c(C)cc(=O)oc4c3c2-c2ccccc2)c1 | 140 nM | > 25000 nM | –
13 | Cc1cc(=O)oc2c1ccc1sc(C(=O)c3ccccc3)c(-c3ccccc3)c12 | 720 nM | > 25000 nM | –
14 | Cc1cc(=O)oc2c1ccc1oc(C(=O)c3ccccc3)c(-c3cccc([N+](=O)[O-])c3)c12 | 250 nM | > 25000 nM | –
15 | Cc1cc(=O)oc2c1ccc1oc(C(=O)c3cccc(O)c3)c(-c3ccccc3)c12 | 720 nM | > 25000 nM | –
16 | Cc1cc(=O)oc2c1ccc1oc(C(=O)c3ccco3)c(-c3ccccc3)c12 | 410 nM | > 25000 nM | –
17 | CCCOc1cccc(C(=O)c2oc3ccc4c(C)cc(=O)oc4c3c2-c2ccccc2)c1 | 150 nM | > 25000 nM | –

Row | SMILES | IC50 (Influenza A virus [1]) | CC50 at 72 h [10] | other results
18 | Cc1cc(=O)oc2c1ccc1oc(C(=O)c3ccccc3)cc12 | 2430 nM | > 25000 nM | –
19 | Cc1cc(=O)oc2c1ccc1oc(C(=O)c3cccc([N+](=O)[O-])c3)c(-c3ccccc3)c12 | 1710 nM | > 25000 nM | –
20 | Cc1cc(=O)oc2c1ccc1oc(C(=O)c3ccc(Cl)cc3)c(-c3ccccc3)c12 | 22300 nM | > 25000 nM | –
21 | COc1ccc(C(=O)c2oc3ccc4c(C)cc(=O)oc4c3c2-c2ccccc2)cc1 | 1670 nM | > 25000 nM | –
22 | CCc1cc(=O)oc2c1ccc1oc(C(=O)c3ccccc3)c(-c3ccccc3)c12 | 240 nM | > 25000 nM | –
23 | Cc1cc(=O)oc2c1ccc1oc(C(=O)c3cccc(OCCCO)c3)c(-c3ccccc3)c12 | 2650 nM | > 25000 nM | –
24 | Cc1cc(=O)oc2c1ccc1oc(C(=O)c3ccccc3)c(-c3ccc(Br)cc3)c12 | 460 nM | > 25000 nM | –
25 | Cc1ccccc1C(=O)c1oc2ccc3c(C)cc(=O)oc3c2c1-c1ccccc1 | 6620 nM | > 25000 nM | –
26 | COc1cccc(C(=O)c2oc3ccc4c(C)cc(=O)oc4c3c2-c2ccccc2)c1 | 110 nM | > 25000 nM | –
27 | O=C(c1ccccc1)c1oc2ccc3c(-c4ccccc4)cc(=O)oc3c2c1-c1ccccc1 | > 25000 nM | > 25000 nM | –
28 | Cc1cc(=O)oc2c1ccc1oc(C(=O)c3ccccc3)c(-c3cccc(Br)c3)c12 | 80 nM | > 25000 nM | –
29 | Cc1cc(=O)oc2c1ccc1oc(C(=O)c3ccccc3)c(-c3ccc4ccccc4c3)c12 | 1910 nM | > 25000 nM | –
30 | Cc1cc(=O)oc2c1ccc1oc(C(=O)c3cccc(F)c3)c(-c3ccccc3)c12 | 290 nM | > 25000 nM | –
31 | O=C(c1ccccc1)c1oc2ccc3ccccc3c2c1-c1ccccc1 | > 25000 nM | > 25000 nM | –
32 | Cc1cc(=O)oc2c1ccc1oc(C(=O)c3cccs3)c(-c3cccc(Br)c3)c12 | 60 nM | > 25000 nM | –
33 | O=C(c1ccccc1)c1oc2ccccc2c1-c1ccccc1 | > 25000 nM | 5270 nM | –
34 | C/C=C/C(=O)Oc1cccc2oc(C(=O)c3ccccc3)c(-c3ccccc3)c12 | 20800 nM | > 25000 nM | –
